From ChEMBL document CHEMBL1131226, “Structure-activity relationship of 2-[[(2-pyridyl)methyl]thio]-1H- benzimidazoles as anti Helicobacter pylori agents in vitro and evaluation of their in vivo efficacy” (J Med Chem, 1998)
Values after ≈ are worked out from the molar mass of the structure shown.

Experiments:
Helicobacter pylori = assay: Antibacterial activity against Helicobacter pylori strain.; format: functional
Outline: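 H. pylori ATCC 43504 in Brucella broth (pH 7.0) with 10% FCS, starting at ~10⁶ CFU/mL. Compounds were tested as twofold serial dilutions, 0.5–256 μg/mL, made in DMSO. Cultures were incubated 72 h at 37 °C under 85% N₂/10% CO₂/5% O₂ and read by OD at 560 nm. MIC is the lowest concentration completely inhibiting growth.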

[1] = chromatographic retention
Helicobacter felis = assay: Antibacterial activity against Helicobacter felis strain in vitro.

SMILES	MBC (Helicobacter pylori)	Log Ko [1]	MBC (Helicobacter felis)
c1ccc(CSc2nc3ccccc3[nH]2)nc1	128 µg/mL (≈ 530 µM)		
C=CCOc1ccnc(CSc2nc3ccccc3[nH]2)c1C	1 µg/mL (≈ 3.21 µM)	0.26	
Cc1c(OCC(C)C)ccnc1CSc1nc2ccccc2[nH]1	1 µg/mL (≈ 3.05 µM)	0.75	
Clc1ccnc(CSc2nc3ccccc3[nH]2)c1	64 µg/mL (≈ 232 µM)	-0.08	
COc1ccnc(CSc2nc3cc(F)ccc3[nH]2)c1OC	4 µg/mL (≈ 12.5 µM)	0.44	
COc1c(C)cnc(CSc2nc3cc(C(C)(C)C)ccc3[nH]2)c1C	8 µg/mL (≈ 22.5 µM)	0.86	
COc1ccnc(CSc2nc3cc(CO)ccc3[nH]2)c1C	128 µg/mL (≈ 406 µM)	-0.66	
COc1c(C)cnc(CSc2nc3ccccc3[nH]2)c1C	8 µg/mL (≈ 26.7 µM)	0.05	
Cc1cnc(CSc2nc3cc(C)ccc3[nH]2)c(C)c1	32 µg/mL (≈ 113 µM)	0.23	
CC(=O)c1ccc2[nH]c(SCc3ncc(C)cc3C)nc2c1	128 µg/mL (≈ 411 µM)	-0.11	
C#CCOc1ccnc(CSc2nc3ccccc3[nH]2)c1C	2 µg/mL (≈ 6.46 µM)	-0.01	
COCCOc1ccnc(CSc2nc3ccccc3[nH]2)c1C	2 µg/mL (≈ 6.07 µM)	-0.17	
CCOc1ccnc(CSc2nc3ccccc3[nH]2)c1C	2 µg/mL (≈ 6.68 µM)	0.19	
Cc1ccnc(CSc2nc3ccccc3[nH]2)c1	128 µg/mL (≈ 501 µM)	-0.21	
Cc1cnc(CSc2nc3cc(Cl)ccc3[nH]2)c(C)c1	8 µg/mL (≈ 26.3 µM)	0.45	
COc1ccc2[nH]c(SCc3cc(SC)ccn3)nc2c1	256 µg/mL (≈ 806 µM)	-0.16	
COc1ccnc(CSc2nc3ccccc3[nH]2)c1C	32 µg/mL (≈ 112 µM)	-0.08	
Cc1c(OCc2ccccc2)ccnc1CSc1nc2ccccc2[nH]1	8 µg/mL (≈ 22.1 µM)	0.67	
COc1ccnc(CSc2nc3ccccc3[nH]2)c1	64 µg/mL (≈ 236 µM)	-0.3	
COCCCOc1ccnc(CSc2nc3ccccc3[nH]2)c1C	2 µg/mL (≈ 5.82 µM)	0.07	
CC(=O)c1ccc2[nH]c(SCc3cc(C(C)(C)C)ccn3)nc2c1	64 µg/mL (≈ 189 µM)	0.18	
c1ccc2[nH]c(SCc3cc(OCC4CC4)ccn3)nc2c1	32 µg/mL (≈ 103 µM)	0.13	
Cc1c(OCC2CC2)ccnc1CSc1nc2ccccc2[nH]1	1 µg/mL (≈ 3.07 µM)	0.46	0.5 µg/mL (≈ 1.54 µM)
CC1(C)S[C@@H]2[C@H](NC(=O)[C@H](N)c3ccc(O)cc3)C(=O)N2[C@H]1C(=O)O [AMOXICILLIN]	0.05 µg/mL (≈ 0.137 µM)		0.05 µg/mL (≈ 0.137 µM)
Cc1c(OCC(F)(F)F)ccnc1CSc1nc2ccccc2[nH]1 [LANSOPRAZOLE SULFIDE]	4 µg/mL (≈ 11.3 µM)	0.28	
COc1ccc2[nH]c(SCc3ncc(C)c(OC)c3C)nc2c1 [UFIPRAZOLE]	32 µg/mL (≈ 97.1 µM)	0	
